Source: ChEMBL document CHEMBL1143198, “Potent, nonpeptide inhibitors of human mast cell tryptase. Synthesis and biological evaluation of novel spirocyclic piperidine amide derivatives” (Bioorg Med Chem Lett, 2008)
Calls of active or inactive are those of the source. No cut-off for these calls is given here.

Assays:
[1] = Inhibition of human lung beta tryptase by chromogenic assay
Trypsin = Trypsin (Homo sapiens, UniProt P07477+P07478+P35030); test: Inhibition of human trypsin by chromogenic assay; type: protein assay
Homo sapiens [2] = species on record: Homo sapiens; test: Inhibition of human recombinant beta tryptase at 50 uM by chromogenic assay; details: in the assay text read “human lung beta tryptase” for “human recombinant beta tryptase”
Summary of the method: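 A405 followed for 15 min at 22 °C after enzyme addition. Percent inhibition at 50 µM compared initial velocities with and without inhibitor.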

Homo sapiens [3] = species on record: Homo sapiens; test: Ratio of IC50 for human trypsin to IC50 for human tryptase
Summary of the method: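 Human lung β-tryptase: 1 nM, H-D-HHT-Ala-Arg-pNA 500 µM, Tris/Hepes/NaCl/PEG buffer, pH 7.4. Human pancreatic trypsin: 1.8 nM, N-α-Z-D-Arg-Gly-Arg-pNA 60 µM, 200 mM NaCl, 50 mM Hepes, 0.5% octyl glucoside, pH 7.4.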

[4] = Cmax in orally dosed dog; type: ADME, organism-based, Canis lupus familiaris; parameters: route oral; details: in vivo, po
[5] = Metabolic stability in human liver microsomes assessed as half life; type: ADME, Microsome
[6] = target: Amine oxidase [flavin-containing] A (Homo sapiens, UniProt P21397); test: Inhibition of monoamine oxidase A
Rattus norvegicus = test: Volume of distribution in orally dosed rat; type: ADME, organism-based; details: in vivo, po
Cytochrome P450 2D6 = Cytochrome P450 2D6 (Homo sapiens, UniProt P10635); test: Inhibition of human CYP2D6; type: ADME
Cytochrome P450 2D6, sequence (P10635 whole entry): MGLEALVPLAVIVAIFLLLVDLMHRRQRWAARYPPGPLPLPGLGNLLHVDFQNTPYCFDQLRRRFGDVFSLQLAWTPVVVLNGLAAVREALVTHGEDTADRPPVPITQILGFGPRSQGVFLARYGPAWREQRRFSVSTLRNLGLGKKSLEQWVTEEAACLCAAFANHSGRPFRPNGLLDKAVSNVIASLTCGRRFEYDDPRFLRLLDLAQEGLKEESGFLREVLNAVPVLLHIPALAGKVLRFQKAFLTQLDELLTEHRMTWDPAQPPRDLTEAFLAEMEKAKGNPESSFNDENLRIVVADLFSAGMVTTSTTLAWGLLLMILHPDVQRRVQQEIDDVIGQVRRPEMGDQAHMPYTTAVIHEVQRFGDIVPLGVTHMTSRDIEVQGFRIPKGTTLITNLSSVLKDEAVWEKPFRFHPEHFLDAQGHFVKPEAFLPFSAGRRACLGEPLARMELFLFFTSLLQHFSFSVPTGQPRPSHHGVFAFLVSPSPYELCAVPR
Summary of the method: (§1)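 IC50 for cytochrome P450 isozyme inhibition was measured in isolated human liver microsomes.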

[7] = target: Amine oxidase [flavin-containing] B (Homo sapiens, UniProt P27338); test: Inhibition of monoamine oxidase B
Amine oxidase [flavin-containing] B, sequence (P27338 whole entry): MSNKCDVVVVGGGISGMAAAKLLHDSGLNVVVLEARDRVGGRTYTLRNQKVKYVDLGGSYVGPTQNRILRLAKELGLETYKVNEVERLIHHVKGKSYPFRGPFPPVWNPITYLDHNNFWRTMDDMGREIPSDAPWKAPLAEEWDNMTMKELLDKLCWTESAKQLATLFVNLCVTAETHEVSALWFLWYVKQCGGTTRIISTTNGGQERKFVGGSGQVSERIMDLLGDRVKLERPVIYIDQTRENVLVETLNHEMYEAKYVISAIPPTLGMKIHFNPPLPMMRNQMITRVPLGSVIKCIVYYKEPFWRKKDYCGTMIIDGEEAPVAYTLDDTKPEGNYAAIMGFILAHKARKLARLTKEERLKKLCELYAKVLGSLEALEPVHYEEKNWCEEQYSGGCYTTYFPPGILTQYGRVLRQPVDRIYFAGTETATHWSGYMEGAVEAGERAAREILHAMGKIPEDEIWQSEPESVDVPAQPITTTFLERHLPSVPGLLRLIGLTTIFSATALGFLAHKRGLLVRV

[8] = Metabolic stability in human liver microsomes after 60 mins; type: ADME, Microsome; details: read-out: Stability
monoamine oxidase B = test: Stability in presence of monoamine oxidase B after 30 mins; type: ADME; details: read-out: Stability
Summary of the method: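 The compound was tested as an MAO-B substrate, with parent remaining measured at 30 min. Benzylamine was run as a reference substrate.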

[9] = Cmax in orally dosed rat; type: ADME, organism-based; parameters: route oral; details: in vivo, po
[10] = Half life in orally dosed dog; type: ADME, organism-based, Canis lupus familiaris; details: in vivo, po
Canis familiaris = test: Volume of distribution in orally dosed dog; type: ADME, organism-based, Canis lupus familiaris; details: in vivo, po
Cytochrome P450 2C9 = Cytochrome P450 2C9 (Homo sapiens, UniProt P11712); test: Inhibition of human CYP2C9; type: ADME
Cytochrome P450 2C9, sequence (P11712 whole entry): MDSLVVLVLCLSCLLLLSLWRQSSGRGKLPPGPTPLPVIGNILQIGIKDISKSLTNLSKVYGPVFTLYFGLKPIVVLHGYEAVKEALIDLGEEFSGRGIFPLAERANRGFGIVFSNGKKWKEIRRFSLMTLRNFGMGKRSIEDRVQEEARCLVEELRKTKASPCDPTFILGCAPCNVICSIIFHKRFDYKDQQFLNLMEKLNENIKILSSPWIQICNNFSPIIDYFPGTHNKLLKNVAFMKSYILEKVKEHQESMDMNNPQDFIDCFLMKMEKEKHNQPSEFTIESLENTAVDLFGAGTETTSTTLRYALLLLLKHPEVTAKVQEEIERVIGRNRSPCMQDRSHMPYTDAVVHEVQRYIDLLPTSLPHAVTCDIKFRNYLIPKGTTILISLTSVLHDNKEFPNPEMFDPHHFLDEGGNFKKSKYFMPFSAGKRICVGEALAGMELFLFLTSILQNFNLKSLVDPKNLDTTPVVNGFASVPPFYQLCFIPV
Summary of the method: as §1

Cytochrome P450 2C19 = Cytochrome P450 2C19 (Homo sapiens, UniProt P33261); test: Inhibition of human CYP2C19; type: ADME
Summary of the method: as §1

Cytochrome P450 1A2 = Cytochrome P450 1A2 (Homo sapiens, UniProt P05177); test: Inhibition of human CYP1A2; type: ADME
Summary of the method: as §1

Cytochrome P450 3A4 = Cytochrome P450 3A4 (Homo sapiens, UniProt P08684); test: Inhibition of human CYP3A4; type: ADME
Cytochrome P450 3A4, sequence (P08684 whole entry): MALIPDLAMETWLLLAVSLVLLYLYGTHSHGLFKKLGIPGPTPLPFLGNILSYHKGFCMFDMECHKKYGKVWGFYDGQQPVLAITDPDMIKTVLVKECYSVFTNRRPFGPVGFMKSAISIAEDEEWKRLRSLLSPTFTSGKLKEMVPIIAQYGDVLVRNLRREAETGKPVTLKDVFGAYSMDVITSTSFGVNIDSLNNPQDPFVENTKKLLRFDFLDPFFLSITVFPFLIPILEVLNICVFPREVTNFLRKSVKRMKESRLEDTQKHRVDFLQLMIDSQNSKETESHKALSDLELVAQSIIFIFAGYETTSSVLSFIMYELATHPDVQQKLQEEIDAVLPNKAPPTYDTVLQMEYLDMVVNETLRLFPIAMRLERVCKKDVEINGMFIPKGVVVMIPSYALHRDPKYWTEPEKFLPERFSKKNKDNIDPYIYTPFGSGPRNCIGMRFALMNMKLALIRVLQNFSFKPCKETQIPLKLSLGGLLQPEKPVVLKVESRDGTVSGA
Summary of the method: as §1

[11] = Half life in orally dosed rat; type: ADME, organism-based; details: in vivo, po
[12] = Oral bioavailability in rat; type: ADME, organism-based; details: in vivo
[13] = Oral bioavailability in dog; type: ADME, organism-based, Canis lupus familiaris; details: in vivo
Cavia porcellus [14] = test: Antiinflammatory activity in ovalbumin-sensitized guinea pig asthma model assessed as increase in dynamic lung compliance at 20 mg/kg, po BID for 3 days relative to control; type: functional
Summary of the method: (§2)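 Ovalbumin-sensitized guinea pigs received the benzoate salt orally at 20 mg/kg twice daily for 3 days, then once on Day 4 at 2 h before ovalbumin challenge.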

Plasma = test: Drug level in sheep plasma; type: ADME, cell-free, Ovis aries
Cavia porcellus [15] = test: Antiinflammatory activity in ovalbumin-sensitized guinea pig asthma model assessed as reduction in total lung resistance at 20 mg/kg, po BID for 3 days relative to control; type: functional; parameters: scale not given: the % may be the effect or the level left
Summary of the method: as §2

Cavia porcellus [16] = test: Antiinflammatory activity in ovalbumin-sensitized guinea pig asthma model assessed as reduction in total WBC cell count at 20 mg/kg, po BID for 3 days relative to control; type: functional; parameters: scale not given: the % may be the effect or the level left
Summary of the method: as §2

Ovis aries [17] = test: Antiinflammatory activity in Ascaris suum-sensitized sheep asthma model assessed as blockade of late-phase airway response at 30 mg/kg, po BID after 8 hrs; type: functional, organism-based; parameters: dose 30 mg/kg
Summary of the method: (§3)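 Conscious, antigen-sensitized allergic sheep were dosed by oral gavage with the benzoate salt at 30 mg/kg twice on Day 1, and on Day 2 at 2 h before antigen challenge. Airway resistance (SR_L) was monitored for 8 h after challenge: early phase 0–4 h, late phase 4–8 h. Airway hyper-reactivity to carbachol (PC₄₀₀) was measured at 24 h.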

[18] = Inhibition of chymotrypsin at 10 uM
[19] = target: Coagulation factor VII (Homo sapiens) (UniProt P08709); test: Inhibition of factor 7a at 10 uM
Coagulation factor VII (Homo sapiens), sequence (P08709 61-212 limits assumed): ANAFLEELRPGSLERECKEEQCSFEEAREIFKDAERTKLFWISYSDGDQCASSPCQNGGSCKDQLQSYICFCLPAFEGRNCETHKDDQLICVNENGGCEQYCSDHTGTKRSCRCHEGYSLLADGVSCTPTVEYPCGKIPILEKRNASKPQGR
Coagulation factor VII (Homo sapiens), sequence (P08709 213-466 limits assumed): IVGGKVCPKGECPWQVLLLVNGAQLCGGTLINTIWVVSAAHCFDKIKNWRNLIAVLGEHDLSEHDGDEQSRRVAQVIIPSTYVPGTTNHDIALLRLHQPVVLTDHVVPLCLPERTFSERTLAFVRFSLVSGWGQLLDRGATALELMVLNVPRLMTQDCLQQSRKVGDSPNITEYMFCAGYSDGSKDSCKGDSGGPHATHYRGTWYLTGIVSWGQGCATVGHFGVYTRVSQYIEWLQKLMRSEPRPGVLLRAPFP

[20] = Inhibition of streptokinase at 10 uM
[21] = target: Prothrombin (Homo sapiens) (UniProt P00734); test: Inhibition of thrombin at 10 uM
[22] = target: Urokinase-type plasminogen activator (Homo sapiens) (UniProt P00749); test: Inhibition of uPA at 10 uM
[23] = target: Tissue-type plasminogen activator (Homo sapiens) (UniProt P00750); test: Inhibition of tPA at 10 uM
Tissue-type plasminogen activator (Homo sapiens), sequence (P00750 36-562 limits assumed): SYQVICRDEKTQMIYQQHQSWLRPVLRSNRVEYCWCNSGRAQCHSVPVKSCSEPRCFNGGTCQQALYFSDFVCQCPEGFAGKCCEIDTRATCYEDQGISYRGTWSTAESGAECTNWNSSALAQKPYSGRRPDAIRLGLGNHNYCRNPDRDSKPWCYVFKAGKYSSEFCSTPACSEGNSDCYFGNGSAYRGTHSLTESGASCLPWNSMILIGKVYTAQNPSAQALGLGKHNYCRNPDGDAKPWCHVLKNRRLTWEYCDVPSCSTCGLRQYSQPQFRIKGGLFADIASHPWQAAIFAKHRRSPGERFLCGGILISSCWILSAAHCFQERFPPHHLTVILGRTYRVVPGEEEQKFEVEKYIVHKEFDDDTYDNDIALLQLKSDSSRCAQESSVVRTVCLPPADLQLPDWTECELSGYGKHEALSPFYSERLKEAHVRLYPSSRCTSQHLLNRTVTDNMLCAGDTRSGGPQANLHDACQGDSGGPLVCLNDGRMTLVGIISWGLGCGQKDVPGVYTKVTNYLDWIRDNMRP

[24] = target: Cathepsin G (Homo sapiens) (UniProt P08311); test: Inhibition of cathepsin G at 50 uM
Chymase (Homo sapiens) = Chymase (Homo sapiens) (UniProt P23946); test: Inhibition of chymase at 50 uM
Chymase (Homo sapiens), sequence (P23946 whole entry): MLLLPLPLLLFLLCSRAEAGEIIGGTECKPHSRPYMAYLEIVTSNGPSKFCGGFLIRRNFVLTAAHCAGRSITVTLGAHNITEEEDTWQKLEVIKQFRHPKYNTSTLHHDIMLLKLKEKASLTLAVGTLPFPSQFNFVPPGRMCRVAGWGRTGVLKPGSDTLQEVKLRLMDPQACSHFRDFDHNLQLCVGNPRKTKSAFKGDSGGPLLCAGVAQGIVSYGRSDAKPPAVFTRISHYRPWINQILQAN

[25] = target: Neutrophil elastase (Homo sapiens) (UniProt P08246); test: Inhibition of human leukocyte elastase at 10 uM
Neutrophil elastase (Homo sapiens), sequence (P08246 whole entry): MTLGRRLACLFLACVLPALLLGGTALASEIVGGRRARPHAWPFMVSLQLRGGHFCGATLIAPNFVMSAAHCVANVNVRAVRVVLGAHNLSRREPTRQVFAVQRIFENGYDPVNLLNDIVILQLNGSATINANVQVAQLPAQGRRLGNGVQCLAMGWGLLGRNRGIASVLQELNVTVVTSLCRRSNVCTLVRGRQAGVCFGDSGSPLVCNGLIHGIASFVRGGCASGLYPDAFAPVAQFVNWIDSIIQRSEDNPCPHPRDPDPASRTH

[26] = target: Plasminogen (Homo sapiens) (UniProt P00747); test: Inhibition of plasmin at 10 uM
Plasminogen (Homo sapiens), sequence (P00747 97-580 limits assumed): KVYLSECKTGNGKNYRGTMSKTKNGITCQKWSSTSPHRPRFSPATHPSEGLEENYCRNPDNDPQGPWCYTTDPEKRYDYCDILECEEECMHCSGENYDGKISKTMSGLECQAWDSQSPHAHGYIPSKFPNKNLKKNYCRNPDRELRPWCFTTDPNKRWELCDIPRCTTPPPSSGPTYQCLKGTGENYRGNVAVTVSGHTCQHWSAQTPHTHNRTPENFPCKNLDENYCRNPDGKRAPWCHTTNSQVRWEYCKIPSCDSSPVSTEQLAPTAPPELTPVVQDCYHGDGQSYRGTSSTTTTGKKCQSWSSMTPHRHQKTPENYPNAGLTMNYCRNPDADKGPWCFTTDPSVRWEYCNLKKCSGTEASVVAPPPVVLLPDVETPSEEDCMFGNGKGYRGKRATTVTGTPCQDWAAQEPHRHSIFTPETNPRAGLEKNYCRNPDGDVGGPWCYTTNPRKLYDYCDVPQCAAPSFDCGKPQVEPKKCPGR
Plasminogen (Homo sapiens), sequence (P00747 581-810 limits assumed): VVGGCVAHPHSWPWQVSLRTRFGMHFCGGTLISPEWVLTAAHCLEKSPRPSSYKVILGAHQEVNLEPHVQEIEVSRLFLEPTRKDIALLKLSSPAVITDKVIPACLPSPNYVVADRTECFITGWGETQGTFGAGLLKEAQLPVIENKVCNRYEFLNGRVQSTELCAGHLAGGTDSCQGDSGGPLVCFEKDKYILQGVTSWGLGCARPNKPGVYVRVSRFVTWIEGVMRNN

Ovis aries [27] = test: Antiinflammatory activity in Ascaris suum-sensitized sheep asthma model assessed as blockade of early-phase airway response at 30 mg/kg, po BID after 8 hrs; type: functional, organism-based; parameters: dose 30 mg/kg
Summary of the method: as §3

Ovis aries [28] = test: Antiinflammatory activity in Ascaris suum-sensitized sheep asthma model assessed as increase in airway hyperactivity at 30 mg/kg, po BID after 24 hrs relative to carbachol; type: functional, organism-based; parameters: dose 30 mg/kg
Summary of the method: as §3

[29] = target: Plasma kallikrein (Homo sapiens) (UniProt P03952); test: Inhibition of kallikrein at 10 uM
Plasma kallikrein (Homo sapiens), sequence (P03952 20-390 limits assumed): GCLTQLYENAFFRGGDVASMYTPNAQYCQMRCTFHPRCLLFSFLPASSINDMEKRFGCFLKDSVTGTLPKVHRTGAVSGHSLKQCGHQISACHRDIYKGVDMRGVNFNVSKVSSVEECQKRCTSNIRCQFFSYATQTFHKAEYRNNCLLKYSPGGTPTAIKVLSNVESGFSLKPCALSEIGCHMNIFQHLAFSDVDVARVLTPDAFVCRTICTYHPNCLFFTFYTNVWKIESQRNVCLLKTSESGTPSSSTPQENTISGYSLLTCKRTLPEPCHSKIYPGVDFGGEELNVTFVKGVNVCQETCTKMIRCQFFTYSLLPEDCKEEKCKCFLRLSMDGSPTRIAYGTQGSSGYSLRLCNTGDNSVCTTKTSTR
Plasma kallikrein (Homo sapiens), sequence (P03952 391-638 limits assumed): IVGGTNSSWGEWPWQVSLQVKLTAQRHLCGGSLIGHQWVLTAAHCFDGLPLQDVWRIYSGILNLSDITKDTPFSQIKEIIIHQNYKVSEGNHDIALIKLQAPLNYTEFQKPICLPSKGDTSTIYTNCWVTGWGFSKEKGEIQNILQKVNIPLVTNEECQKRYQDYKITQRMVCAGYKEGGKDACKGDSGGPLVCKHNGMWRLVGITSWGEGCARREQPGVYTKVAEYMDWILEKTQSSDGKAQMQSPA

[30] = target: Coagulation factor X (Homo sapiens) (UniProt P00742); test: Inhibition of factor 10a at 50 uM

SMILES	IC50 [1] [nM]	IC50 (Trypsin) [µM]	Ki [1] [nM]	other results
N/N=C(\N)c1ccc2c(c1)C1(CCN(C(=O)c3ccc(C#Cc4ccccc4)o3)CC1)CO2	59	> 50	–	–
NCc1ccc2c(c1)C1(CCN(C(=O)c3ccc(C#Cc4ccccc4F)o3)CC1)CO2	4.3	12	3	–
CC(=O)N1CC2(CCN(C(=O)c3ccc(C#Cc4ccccc4)o3)CC2)c2cc(CN)ccc21	15	> 50	–	–
NCc1ccc2c(c1)C1(CC2)CCN(C(=O)c2ccc(C#Cc3ccccc3)o2)CC1	3.1	7.7	–	–
NC(=O)c1ccc2c(c1)C1(CCN(C(=O)c3ccc(C#Cc4ccccc4)o3)CC1)CO2	–	39	–	inhibition (Homo sapiens [2]): 29%
NCc1cccc(C2CCN(C(=O)c3ccc(C#Cc4ccccc4)o3)CC2)c1	–	–	8.7	–
NCc1ccc2c(c1)C1(CCN(C(=O)c3ccc(C#Cc4ccccc4)o3)CC1)CN2	23	> 50	–	–
N=C(N)c1ccc2c(c1)C1(CCN(C(=O)c3ccc(C#Cc4ccccc4)o3)CC1)CO2	4.5	1.4	–	Ratio IC50 (Homo sapiens [3]): 300
CC(=O)N1C[C@H](O)C[C@H]1C(=O)NC(CCCNC(=N)N)C(=O)c1nc2ccccc2s1 (some centres not stated)	13	–	10	–
NCc1ccc2c(c1)C1(CCN(C(=O)c3ccc(C#Cc4ccccc4)o3)CC1)CO2 [listing 1 of 2 here]	–	18	–	Cmax [4]: 900 nM; half-life [5]: > 100 min; IC50 [6]: 23 µM; Vd (Rattus norvegicus): 17 L/kg; IC50 (Cytochrome P450 2D6): > 20 µM; IC50 [7]: 72 µM; remaining at 1 h [8]: 100%; remaining at 0.5 h (monoamine oxidase B): 95%; Cmax [9]: 1100 nM; half-life [10]: 1620 min; Vd (Canis familiaris): 16 L/kg; IC50 (Cytochrome P450 2C9): > 20 µM; IC50 (Cytochrome P450 2C19): > 20 µM; IC50 (Cytochrome P450 1A2): > 20 µM; IC50 (Cytochrome P450 3A4): > 20 µM; half-life [11]: 420 min; bioavailability [12]: 100%; bioavailability [13]: 65%; Ki (Trypsin): 2500 nM
CS(=O)(=O)N1CC2(CCN(C(=O)c3ccc(C#Cc4ccccc4)o3)CC2)c2cc(CN)ccc21	1.8	> 50	7.1	–
C/N=C(/N)c1ccc2c(c1)C1(CCN(C(=O)c3ccc(C#Cc4ccccc4)o3)CC1)CO2	780	> 50	–	–
Cc1ccc(C#Cc2ccc(C(=O)N3CCC4(CC3)COc3ccc(CN)cc34)o2)cc1	8.3	13	–	–
NCc1ccc2c(c1)C1(CCN(C(=O)c3ccc(CCc4ccccc4)o3)CC1)CO2	82	47	–	–
NCc1ccc2c(c1)C1(CCN(C(=O)c3ccc(Sc4ccccc4)o3)CC1)CO2	90	9.1	–	–
COc1ccccc1C#Cc1ccc(C(=O)N2CCC3(CC2)COc2ccc(CN)cc23)o1	13	5.5	–	–
NCc1ccc2c(c1)C1(CCN(C(=O)c3ccc(C#Cc4ccccc4)o3)CC1)CO2.O=C(O)c1ccccc1	–	–	–	Activity (Cavia porcellus [14]): 65%; concentration (Plasma): 400 nM; Activity (Cavia porcellus [15]): 90%; Activity (Cavia porcellus [16]): 20%
NCc1ccc2c(c1)C1(CCN(C(=O)c3ccc(C#Cc4ccccc4)o3)CC1)CO2 [listing 2 of 2 here]	–	–	–	Activity (Ovis aries [17]): Active; inhibition [18]: < 15%; inhibition [19]: < 15%; inhibition [20]: < 15%; inhibition [21]: < 15%; inhibition [22]: < 15%; inhibition [23]: < 15%; inhibition [24]: < 30%; inhibition (Chymase (Homo sapiens)): < 30%; inhibition [25]: < 15%; inhibition [26]: < 15%; Activity (Ovis aries [27]): inactive; Activity (Ovis aries [28]): Active; inhibition [29]: < 15%; inhibition [30]: < 30%
NCc1ccc2c(c1)C1(CCN(C(=O)c3ccc(-c4ccccc4)o3)CC1)CO2	28	8.6	–	–
NCc1cccc(C2CCN(C(=O)c3ccc(C#Cc4ccccc4F)o3)CC2)c1	–	–	31	–
CC(C)(C)c1ccc(C#Cc2ccc(C(=O)N3CCC4(CC3)COc3ccc(CN)cc34)o2)cc1	700	13	–	–
Cc1ccccc1C#Cc1ccc(C(=O)N2CCC3(CC2)COc2ccc(CN)cc23)o1	1.2	12	4	–
NCc1ccc2c(c1)C1(CCN(C(=O)c3ccc(C#Cc4ccccc4Cl)o3)CC1)CO2	5.2	38	3.4	–
NCc1ccc2c(c1)C1(CCN(C(=O)c3ccc(C#Cc4ccccc4)o3)CC1)CN2S(=O)(=O)c1ccccc1	5.7	6.7	16	–
NCc1ccc2c(c1)C1(CCN(C(=O)c3ccc(C#Cc4ccc(O)cc4)o3)CC1)CO2	3200	23	–	–
